For series [1], the system named is Saccharomyces cerevisiae. Put plainly: Inhibition of 50 nM rapamycin-mediated cytostatic effect in yeast BY4742 after 48 to 96 hrs. It is filed as functional, organism-based.
Series [2] relates to Saccharomyces cerevisiae. In words: Inhibition of rapamycin-mediated cytostatic effect in yeast RM11-1a after 48 to 96 hrs. It is filed as functional.
Series [3] has as its system Saccharomyces bayanus. In words: Inhibition of rapamycin-mediated cytostatic effect in Saccharomyces bayanus after 48 to 96 hrs. It is filed as functional.
The subject of series [4] is Saccharomyces mikatae. In words: Inhibition of rapamycin-mediated cytostatic effect in Saccharomyces mikatae after 48 to 96 hrs. The series is classed as functional.
Series [5] relates to Saccharomyces paradoxus. Put plainly: Inhibition of rapamycin-mediated cytostatic effect in Saccharomyces paradoxus after 48 to 96 hrs. The series is classed as functional.
The test system of series [6] is Saccharomyces cerevisiae. In words: Inhibition of 25 nM rapamycin-mediated cytostatic effect in yeast BY4742 at sub-lethal concentration after 48 to 96 hrs. It is filed as functional, organism-based.
In series [7] the test system is PC-12. Put plainly: Enhancement of autophagy in rat PC12 cells assessed as decrease in alpha-synuclein A53T mutant level at 43 uM by immunoblotting. It is filed as functional, cell-based. In a few lines: (§1)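 Stable PC12 line with doxycycline-inducible HA-tagged A53T α-synuclein; induced with 1 μg/ml doxycycline for 48 h, then doxycycline removed. Compounds added during the 24 h switch-off period, from 5 mg ml⁻¹ DMSO stock diluted 1:20000, 1:4000 or 1:400. HA immunoblot, densitometry relative to actin; control set to 100 %; three independent experiments, factorial ANOVA.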

Series [8] can be described thus: Cytotoxicity against african green monkey COS7 cells at 47 uM after 24 hrs by FACS analysis. The series is classed as cell-based. Particulars: chlorocebus aethiops, cos-7, 24 h.
Series [9] has as its target Huntingtin (Homo sapiens) (UniProt P42858). In words: Inhibition of EGFP-tagged huntingtin aggregation expressed in african green monkey COS7 cells at 47 uM after 48 hrs by […]. Particulars: COS-7. The series is classed as cell-based.
For series [10] the target is unchanged. Put plainly: Inhibition of EGFP-tagged huntingtin expressed in african green monkey COS7 cells assessed as protection against protein-induced cell death at 47 uM after 48 hrs by Western blot analysis. Particulars: COS-7. It is filed as cell-based.
Series [11] has as its target Huntingtin (Mus musculus) (UniProt P42859). In words: Inhibition of EGFP-tagged huntingtin aggregation in MEF harboring Atg5 gene at 47 uM after 48 hrs by Western blot analysis.
Series [12] shares this target. In words: Inhibition of EGFP-tagged huntingtin aggregation in Atg5-deficient MEF at 47 uM after 48 hrs by Western blot analysis.
For series [13], the system named is HeLa. Put plainly: Induction of autophagy in human HeLa cells harboring MAP1LC3 gene at 47 uM after 24 hrs by DAPI staining-based fluorescence microscopy. It is filed as functional, cell-based. An outline of the steps:
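Stable EGFP-LC3 HeLa cells treated 24 h. EGFP-positive autophagic vesicles were imaged by confocal microscopy with DAPI nuclear counterstain.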

For series [14], the system named is HeLa. In words: Increase in MAP1LC3 level in bafilomycin A1-treated human HeLa cells at 47 uM treated fro 24 hrs before bafilomycin A1 challenge by immunoblotting analysis. It is filed as functional, cell-based. An outline of the steps:
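HeLa cells stably expressing EGFP-LC3 were pretreated with compound for 24 h, then given 200 nM bafilomycin A1 for 4 h. EGFP-LC3-II was measured by anti-EGFP immunoblot with densitometry relative to actin, from three independent experiments.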

Series [15] has as its system Drosophila melanogaster. In words: Neuroprotective activity in Drosophila melanogaster Huntington's disease model harboring huntington protein mutant assessed as protection against neurodegeneration at 100 uM. The series is classed as functional, organism-based.
For series [16], the system named is Drosophila melanogaster. Put plainly: Toxicity against Drosophila melanogaster Huntington's disease model at 100 uM. The series is classed as organism-based. Conditions: in vivo.
For series [17], the target named is Serine/threonine-protein kinase mTOR (Homo sapiens) (UniProt P42345). Put plainly: Inhibition of mTOR phosphorylation expressed in african green monkey COS7 cells at 47 uM by Western blot analysis. The series is classed as cell-based. Conditions: COS-7.
The test system of series [18] is COS-7. Put plainly: Effect on ATg6 level in african green monkey COS7 cells at 47 uM after 24 hrs by immunoblotting. The series is classed as functional, cell-based. Particulars: Chlorocebus aethiops.
In series [19] the test system is COS-7. Put plainly: Effect on ATg5 level in african green monkey COS7 cells at 47 uM after 24 hrs by immunoblotting. Particulars: Chlorocebus aethiops. The series is classed as functional, cell-based.
The subject of series [20] is COS-7. In words: Effect on ATg7 level in african green monkey COS7 cells at 47 uM after 24 hrs by immunoblotting. Particulars: Chlorocebus aethiops. It is filed as functional, cell-based.
Series [21] deals with COS-7. Put plainly: Effect on ATg12 level in african green monkey COS7 cells at 47 uM after 24 hrs by immunoblotting. It is filed as functional, cell-based. Conditions: Chlorocebus aethiops.
The subject of series [22] is COS-7. In words: Increase in conjugated Atg12-Atg5 level in african green monkey COS7 cells at 47 uM after 24 hrs by immunoblotting. It is filed as functional, cell-based. Conditions: Chlorocebus aethiops.
The test system of series [23] is HeLa. Put plainly: Inhibition of proteasome activity in human HeLa cells assessed as induction of ubiquitinG76V-EGFP reporter level at 47 uM after 24 hrs by immunoblotting.
The subject of series [24] is PC-12. Put plainly: Enhancement of rapamycin-induced clearance of alpha-synuclein A53T mutant protein in rat PC12 cells at 140 uM after 8 hrs by immunoblotting. It is filed as functional, cell-based. An outline of the steps: (§2)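 Inducible PC12 A53T α-synuclein line (1 μg/ml doxycycline, 48 h, then switched off). Compound given alone or with 0.2 μM rapamycin over an 8 h switch-off period. Read-out is anti-HA immunoblot with densitometry relative to actin, n=3, control as 100 %.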

Series [25] has as its system PC-12. In words: Enhancement of rapamycin-induced clearance of alpha-synuclein A53T mutant protein in rat PC12 cells at 43 uM after 8 hrs by immunoblotting. It is filed as functional, cell-based. An outline of the steps: as §2
In series [26] the target is Huntingtin (Homo sapiens) (UniProt P42858). Put plainly: Inhibition of EGFP-tagged huntingtin aggregation expressed in african green monkey COS7 cells at 140 uM after 24 hrs by […] in presence of 0.2 uM rapamycin. It is filed as cell-based. Conditions: COS-7.
Huntingtin (Homo sapiens), sequence (P42858 whole entry): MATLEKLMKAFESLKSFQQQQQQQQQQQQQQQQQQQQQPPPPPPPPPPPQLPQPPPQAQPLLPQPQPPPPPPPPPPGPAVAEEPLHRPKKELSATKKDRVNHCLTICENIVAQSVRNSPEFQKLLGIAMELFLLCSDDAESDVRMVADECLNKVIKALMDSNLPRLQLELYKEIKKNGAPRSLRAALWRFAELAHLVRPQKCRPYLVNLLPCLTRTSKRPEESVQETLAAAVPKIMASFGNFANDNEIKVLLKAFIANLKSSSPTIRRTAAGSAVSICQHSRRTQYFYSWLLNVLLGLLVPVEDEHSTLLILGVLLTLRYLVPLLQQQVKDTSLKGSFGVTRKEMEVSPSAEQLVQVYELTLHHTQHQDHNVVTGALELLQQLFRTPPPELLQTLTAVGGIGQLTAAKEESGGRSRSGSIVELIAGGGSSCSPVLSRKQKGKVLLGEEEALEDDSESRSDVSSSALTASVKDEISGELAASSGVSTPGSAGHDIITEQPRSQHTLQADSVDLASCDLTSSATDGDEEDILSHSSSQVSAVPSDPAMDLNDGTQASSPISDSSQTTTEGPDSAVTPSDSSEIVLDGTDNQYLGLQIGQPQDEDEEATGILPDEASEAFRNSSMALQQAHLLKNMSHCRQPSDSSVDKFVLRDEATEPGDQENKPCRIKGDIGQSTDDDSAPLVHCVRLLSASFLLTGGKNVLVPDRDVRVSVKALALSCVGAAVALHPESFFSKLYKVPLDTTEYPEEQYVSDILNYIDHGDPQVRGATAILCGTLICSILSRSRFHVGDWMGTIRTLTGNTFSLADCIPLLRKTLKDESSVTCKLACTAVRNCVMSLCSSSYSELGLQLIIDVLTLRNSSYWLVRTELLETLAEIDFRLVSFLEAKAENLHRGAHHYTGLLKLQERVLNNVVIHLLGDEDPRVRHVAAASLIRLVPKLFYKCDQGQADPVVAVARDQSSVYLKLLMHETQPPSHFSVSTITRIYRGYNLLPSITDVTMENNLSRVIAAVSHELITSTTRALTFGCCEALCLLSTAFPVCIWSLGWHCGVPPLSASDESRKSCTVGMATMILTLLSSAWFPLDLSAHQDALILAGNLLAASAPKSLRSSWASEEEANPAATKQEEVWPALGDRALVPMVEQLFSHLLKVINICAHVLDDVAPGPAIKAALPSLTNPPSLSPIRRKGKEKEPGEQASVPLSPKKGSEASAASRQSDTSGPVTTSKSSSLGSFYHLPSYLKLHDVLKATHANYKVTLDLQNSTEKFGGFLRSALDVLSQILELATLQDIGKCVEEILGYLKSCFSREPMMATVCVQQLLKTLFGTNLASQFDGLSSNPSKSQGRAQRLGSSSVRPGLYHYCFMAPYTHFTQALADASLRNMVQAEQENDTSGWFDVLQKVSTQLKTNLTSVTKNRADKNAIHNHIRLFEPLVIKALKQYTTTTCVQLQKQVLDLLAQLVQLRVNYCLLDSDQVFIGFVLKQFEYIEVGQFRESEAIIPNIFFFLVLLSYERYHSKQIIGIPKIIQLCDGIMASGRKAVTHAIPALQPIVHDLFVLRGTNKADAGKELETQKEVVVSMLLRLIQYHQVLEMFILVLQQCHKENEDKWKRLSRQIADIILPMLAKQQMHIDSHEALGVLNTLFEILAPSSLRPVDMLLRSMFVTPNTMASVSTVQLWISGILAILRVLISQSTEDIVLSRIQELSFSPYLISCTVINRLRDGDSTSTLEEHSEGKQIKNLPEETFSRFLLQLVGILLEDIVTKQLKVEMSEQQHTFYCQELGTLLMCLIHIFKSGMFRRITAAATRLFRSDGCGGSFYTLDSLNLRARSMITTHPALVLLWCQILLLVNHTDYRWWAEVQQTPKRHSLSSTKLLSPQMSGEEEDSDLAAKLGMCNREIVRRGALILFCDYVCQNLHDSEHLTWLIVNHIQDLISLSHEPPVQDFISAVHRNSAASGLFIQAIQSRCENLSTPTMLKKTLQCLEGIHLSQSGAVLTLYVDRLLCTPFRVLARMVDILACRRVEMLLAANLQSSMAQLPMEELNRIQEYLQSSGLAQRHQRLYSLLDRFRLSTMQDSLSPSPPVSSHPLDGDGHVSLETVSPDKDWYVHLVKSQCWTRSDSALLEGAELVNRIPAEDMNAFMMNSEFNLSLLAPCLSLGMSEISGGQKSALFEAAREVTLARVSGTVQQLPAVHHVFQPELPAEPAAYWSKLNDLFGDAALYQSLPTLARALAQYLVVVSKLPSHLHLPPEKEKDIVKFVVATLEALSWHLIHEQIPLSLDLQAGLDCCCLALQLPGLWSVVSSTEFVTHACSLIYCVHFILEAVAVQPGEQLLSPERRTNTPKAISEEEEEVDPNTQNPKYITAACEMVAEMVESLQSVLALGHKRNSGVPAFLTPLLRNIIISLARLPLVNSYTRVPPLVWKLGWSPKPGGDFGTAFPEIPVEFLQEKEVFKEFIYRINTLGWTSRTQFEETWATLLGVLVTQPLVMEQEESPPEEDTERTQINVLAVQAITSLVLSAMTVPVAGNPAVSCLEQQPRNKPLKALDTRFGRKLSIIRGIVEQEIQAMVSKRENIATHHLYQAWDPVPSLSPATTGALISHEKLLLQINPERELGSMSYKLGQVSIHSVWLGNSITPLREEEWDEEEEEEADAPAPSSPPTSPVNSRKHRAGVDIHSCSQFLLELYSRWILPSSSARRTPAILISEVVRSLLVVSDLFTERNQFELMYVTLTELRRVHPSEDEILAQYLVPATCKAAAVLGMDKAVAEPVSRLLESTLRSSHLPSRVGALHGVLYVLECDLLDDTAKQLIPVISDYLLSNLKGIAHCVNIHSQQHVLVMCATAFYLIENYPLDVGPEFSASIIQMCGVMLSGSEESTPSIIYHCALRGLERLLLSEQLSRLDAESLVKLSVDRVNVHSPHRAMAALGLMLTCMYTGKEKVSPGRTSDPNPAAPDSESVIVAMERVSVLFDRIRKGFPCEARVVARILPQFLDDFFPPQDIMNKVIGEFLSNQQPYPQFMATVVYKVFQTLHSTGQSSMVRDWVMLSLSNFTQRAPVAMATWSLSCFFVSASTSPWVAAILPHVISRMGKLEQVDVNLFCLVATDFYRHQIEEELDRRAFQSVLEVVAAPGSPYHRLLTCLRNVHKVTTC
For series [27], the system named is Saccharomyces cerevisiae. In words: Enhancement of 20 nM rapamycin-mediated cytostatic effect in yeast BY4742 after 48 to 96 hrs. It is filed as functional, organism-based.
For series [28], the system named is Saccharomyces cerevisiae. In words: Enhancement of rapamycin-mediated cytostatic effect in yeast RM11-1a after 48 to 96 hrs. It is filed as functional.
In series [29] the test system is Saccharomyces bayanus. Put plainly: Enhancement of rapamycin-mediated cytostatic effect in Saccharomyces bayanus after 48 to 96 hrs. It is filed as functional.
In series [30] the test system is Saccharomyces mikatae. In words: Enhancement of rapamycin-mediated cytostatic effect in Saccharomyces mikatae after 48 to 96 hrs. It is filed as functional.
Series [31] has as its system Saccharomyces paradoxus. Put plainly: Enhancement of rapamycin-mediated cytostatic effect in Saccharomyces paradoxus after 48 to 96 hrs. The series is classed as functional.
For series [32], the system named is Saccharomyces cerevisiae. Put plainly: Enhancement of anisomycin-mediated cytostatic effect in yeast BY4742 after 48 to 96 hrs. It is filed as functional, organism-based.
Series [33] concerns Saccharomyces cerevisiae. In words: Enhancement of CHX-mediated cytostatic effect in yeast BY4742 after 48 to 96 hrs. It is filed as functional, organism-based.
The test system of series [34] is Saccharomyces cerevisiae. Put plainly: Enhancement of nocodazole-mediated cytostatic effect in yeast BY4742 after 48 to 96 hrs. It is filed as functional, organism-based.
Series [35] relates to Saccharomyces cerevisiae. In words: Enhancement of tunicamycin-mediated cytostatic effect in yeast BY4742 after 48 to 96 hrs. The series is classed as functional, organism-based.
Series [36] deals with PC-12. Put plainly: Enhancement of autophagy in rat PC12 cells assessed as decrease in alpha-synuclein A53T mutant level at 5 mg/ml by densitometry. The series is classed as functional, cell-based. An outline of the steps: as §1
The subject of series [37] is Saccharomyces cerevisiae. In words: Enhancement of menadione-mediated cytostatic effect in yeast BY4742 after 48 to 96 hrs. The series is classed as functional, organism-based.
In series [38] the test system is PC-12. In words: Enhancement of autophagy in rat PC12 cells assessed as decrease in alpha-synuclein A53T mutant level at 47 uM by immunoblotting. The series is classed as functional, cell-based. In a few lines:
as §1

Active and inactive are the calls of the source. No cut-off for these calls is given here.

The source of these data is ChEMBL document CHEMBL1240327, “Small molecules enhance autophagy and reduce toxicity in Huntington's disease models” (Nat Chem Biol, 2007).

In the case of `O=C1C(Nc2ccccc2)=CC(=O)c2ncccc21`, in the series on Saccharomyces cerevisiae [1], a half-maximal effect (EC50) was put at 10.4 µM. The inhibition result in the series on Saccharomyces cerevisiae [2], in the series with Saccharomyces bayanus [3], in the series on Saccharomyces mikatae [4] and in the series with Saccharomyces paradoxus [5] was “Active” each time.
With `COc1ccc(C[C@H]2NC[C@H](O)[C@H]2OC(C)=O)cc1`, in the series on Saccharomyces cerevisiae [6], the inhibition result was “inactive”.
With `Nn1cnc2c(c1=O)C1(CCCC1)Cc1ccccc1-2`, the result with PC-12 [7], with HeLa [13], in the series on HeLa [14], in the series on Drosophila melanogaster [15], with PC-12 [24] and in the series on PC-12 [25] was Active. Also, the result in the series with Saccharomyces cerevisiae [28], in the series with Saccharomyces bayanus [29], with Saccharomyces mikatae [30], with Saccharomyces paradoxus [31], in the series on Saccharomyces cerevisiae [32] and in the series on Saccharomyces cerevisiae [33] was Active. For the same compound, the outcome in the series with Saccharomyces cerevisiae [34], in the series with Saccharomyces cerevisiae [35], in the series on PC-12 [36], in the series on Saccharomyces cerevisiae [37] and in the series on PC-12 [38] was Active. For the same compound, the Activity result (in [8]; in the series on Drosophila melanogaster [16]) was “Non-toxic” each time. Besides, the inhibition result in series [9], in [10] and in series [26] was “Active” in each case. For the same compound, the inhibition result (in series [11]; in [12]; in [17]; in the series with HeLa [23]) was “inactive” each time. Further, the result in the series on COS-7 [18], in the series with COS-7 [19], with COS-7 [20], in the series on COS-7 [21] and in the series on COS-7 [22] was inactive. In addition, in the series on Saccharomyces cerevisiae [27], the EC50 was found to be 4.9 µM.
